SMILES strings stand for the structures.

A short description of this series: Toxicity liver stage against HepG2, at 10uM. It counts as cell-based. Details: test concentration 10 uM, cell line HepG2-A16-CD81EGFP. Particulars: human, HepG2-A16-CD81EGFP cells; read-out: INHIBITION
The method in brief:
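Uninfected HepG2-A16-CD81EGFP cells, 3 × 10^3 per well, 1536-well, plated on prespotted compound at 10 μM final, parasite-free screening media added to match infected plates; puromycin 10 μM positive, DMSO 0.5% negative; run in parallel with 48 h PbLuc assay at 37 °C, 5% CO2; viability by CellTiter-Glo luminescence, normalized to controls.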
Turning to `COCCC(=O)N1CCCC1c1nc(C)c2c(n1)N(C)C(=O)CC2` (stereo unspecified), the cytotoxicity at 10 µM was -1.04%.

For the compound `CCOc1ncccc1CNC(=O)N1CCCC1c1cccs1` (stereo unspecified), the cytotoxicity at 10 µM stood at 4.93%.

As to `c1c[nH]c(-c2cn(CCSc3cnn[nH]3)nn2)n1`, the cytotoxicity at 10 µM was -47.5%. As for `O=C(Nc1ccc(OC2CCCC2)cc1)C1CCCN1c1nccs1` (stereo unspecified), the figure is -10.2%. Then `Cc1nc(C)n(C2CCCN(C(=O)c3ccc(F)c(F)c3)C2)n1` (stereo unspecified), with -11.9%. As for `c1ccc2c(c1)cnn2CCCNC1CCOC2(CCOCC2)C1` (stereo unspecified), the figure is -7.35%; as for `O=C(CCNC(=O)c1ccccc1)Nc1ccncc1`, -2.36%; as for `CCOC(=O)c1cnn(-c2cc(Oc3ccccc3)ncn2)c1N`, 2.93%.

In the case of `Cc1nc(CN(C)CC2CCCN(CCc3ccc(Cl)cc3)C2)n(C)n1` (stereo unspecified), the cytotoxicity at 10 µM turned out to be 4.44%.

In the case of `CC1CN(C)CCN1C(=O)c1cnc2c(cnn2C2CCCC2)c1` (stereo unspecified), the cytotoxicity at 10 µM is -12.8%. With `CC1CN(C)CCN1C(=O)COc1cccc(Oc2ccccn2)c1` (stereo unspecified), the cytotoxicity at 10 µM turned out to be 10.7%. `CCOCCCOC(=O)c1ccc2c(c1)[nH]c(=O)n2C`: the cytotoxicity at 10 µM came out at 3.54%. Regarding `Cc1noc(CCNS(=O)(=O)N2CCCC2c2ccco2)n1` (stereo unspecified), the cytotoxicity at 10 µM is -6.43%. On to `Cc1cccnc1C(Cc1ccsc1)NCc1cnc(N(C)C)nc1` (stereo unspecified), for which the cytotoxicity at 10 µM was found to be 5.24%. As to `CCOc1ccc(C(=O)N2CCCCC2Cn2nc(C)cc2C)cn1` (stereo unspecified), the cytotoxicity at 10 µM is 6.6%. Then `O=C1C[C@@H]2CCN(Cc3ccccc3)C[C@@H]2CCN1C1CCCCC1`, with 5.17%. As for `CN(C)c1cncc(C2CCCN2S(=O)(=O)c2cn(C)cn2)n1` (stereo unspecified), the figure is -27.1%; as for `CCN1CCOC(CNCc2ccccc2OCc2cccnc2)C1` (stereo unspecified), -13.1%; as for `O=C(Cc1cccnc1)N1CCCC(c2cc(C(F)(F)F)[nH]n2)C1` (stereo unspecified), -42.6%. For the compound `NCCn1cc(C(=O)NCc2ccccc2Cn2cccn2)nn1`, the cytotoxicity at 10 µM worked out at 3.41%. Consider `O=C(Nc1ccccn1)C1(n2cnnn2)CCCCC1`, for which the cytotoxicity at 10 µM is -7.03%.

In the case of `COC(=O)c1ccc(OC)c(Cn2cc(Br)cn2)c1`, the cytotoxicity at 10 µM was 3.05%. Then `CN1CCN(C2CCN(Cc3noc(-c4ccccc4)n3)CC2)C1=O`, with 9.5%.

On to `Cn1cc(CN(CC2(O)CNCCOC2)C2CCCCC2)cn1` (stereo unspecified), for which the cytotoxicity at 10 µM was 3.09%.

As to `CCN1CCN(C(=O)C(C)N2CCN(Cc3nccn3C)CC2)CC1` (stereo unspecified), the cytotoxicity at 10 µM is -6.34%. As for `CC(C)c1nc(CN(C)C(=O)c2ccc3c(c2)OCC(=O)N3)cs1`, the figure is -4.15%. For `CC(=O)N1CCN(C(=O)NCCCN(C(C)C)S(C)(=O)=O)CC1`, the cytotoxicity at 10 µM was -14%.

Take `COc1ccc(C(=O)N2C[C@@H](O)[C@H](NCc3cnc(C)cn3)C2)cc1`: the cytotoxicity at 10 µM came out at 3.34%. Turning to `COc1cccc([C@@]2(O)CC[C@@H]3CN(C(=O)c4cn(C)nc4C)C[C@@H]32)c1`, the cytotoxicity at 10 µM turned out to be 3.51%. Then `O=C(Cn1c(=O)[nH]c2cn(-c3ccccc3)c(=O)n21)NC1CCCCC1`, with -0.2%; and `Cc1cccc(C(=O)N2CC[C@H]3C[C@@H](C)O[C@@H]3C2)n1`, with 5.37%; and `CN(Cc1noc(C2CC2)n1)C1CCN(CC(=O)N2CCOCC2)C1` (stereo unspecified), with -5.25%. Turning to `CS(=O)(=O)CCC(=O)N1CCC(c2ccc(F)c(F)c2)CC1`, the cytotoxicity at 10 µM turned out to be 7.09%. As for `Cc1cccc(NC(=O)C2CSc3ncc(C)c(=O)n3C2)n1` (stereo unspecified), the figure is 0.0115%; as for `CC(C)c1csc(C2CCCN(C(=O)Cn3ccccc3=O)C2)n1` (stereo unspecified), -14.4%; as for `CCCc1cc(=O)[nH]c2nnc(SCC(=O)NCc3ccc(C)cc3)n12`, -15.7%. Then `CC1CS(=O)(=O)CCN1CCCc1ccc(Cl)cc1` (stereo unspecified), with 9.28%; and `COc1cc2c(cc1OC)C(=O)C(Sc1nnc(C)o1)C2` (stereo unspecified), with 0.372%; and `COc1cccc(-c2ccnc(C3CCNCC3)c2)c1`, with 56.4%. Then `Cc1ccc(CC2CCCN(S(C)(=O)=O)C2)nc1` (stereo unspecified), with -8.58%; and `Cc1cc(CN2C[C@@H]3COC[C@]3(CNC(=O)c3ccco3)C2)no1`, with -71.1%.

`CN(C)S(=O)(=O)N1CC[C@@H]2CN(Cc3cnn(C)c3)C[C@@H]2C1`: the cytotoxicity at 10 µM worked out at 13.5%. On to `CC(C)N1CCc2onc(Cn3cccn3)c2C1`, for which the cytotoxicity at 10 µM was 5.44%.

Regarding `O=c1[nH]c2nc(N3CCSCC3)ncc2c(=O)n1-c1cccc(F)c1`, the cytotoxicity at 10 µM was -1.82%. As for `Cc1ccc(C(=O)NCC(O)CN2CCCC2=O)cc1Cl` (stereo unspecified), the figure is -8.69%; as for `CC(=O)Nc1nc(CNc2ccccc2CCC(F)(F)F)cs1`, 27.9%; as for `COC(C)(C)CC(C)NCc1cn2ccccc2n1` (stereo unspecified), -3.48%. As for `CC(C)N1CC(c2ccnc(Nc3nccs3)n2)C1`, the cytotoxicity at 10 µM stood at 1.18%. With `Cc1nn(C)c2nc(NC3CCNCC3)sc12`, the cytotoxicity at 10 µM is -10.4%. As to `Cn1cc(CCC(=O)NC(c2ccc(F)cc2)C(F)(F)F)cn1` (stereo unspecified), the cytotoxicity at 10 µM is 1.68%. With `CS(=O)(=O)N1C[C@H]2CC[C@@H](C1)N(C(=O)Cn1nc3ccccc3n1)C2`, the cytotoxicity at 10 µM turned out to be 10.8%. As to `O=C1CC2(CCN(CC3CCOC3)CC2)CN1Cc1cc(F)cc(F)c1` (stereo unspecified), the cytotoxicity at 10 µM is -18.9%. Then `O=C(CCCOc1ccccc1)N1CCCC1Cn1cccn1` (stereo unspecified), with -7.83%; and `CC(C)C1CN(c2ncc(F)cn2)CCC(=O)N1Cc1ccc(F)cc1` (stereo unspecified), with 16.9%. Then `Cc1nonc1-c1nc(C(C)C)nn1-c1ccc2c(c1)OCO2`, with -6.9%. As for `Cc1nnc(CN2CCCC2c2cccc(Br)c2)o1` (stereo unspecified), the figure is -3.51%; as for `CN(C)S(=O)(=O)N1CC[C@]2(C[C@@H](Oc3ncccc3F)CO2)C1`, -67%; as for `CCC(C)(C)NC(=O)c1ncn2c1CN(C)S(=O)(=O)c1ccccc1-2`, -137%. Turning to `Cc1ccccc1CS(=O)(=O)NCCCN1CCCC1`, the cytotoxicity at 10 µM was -7.49%. In the case of `CC(C)c1ccc(OCCC(=O)N(C)CC(=O)N(C)C)cc1`, the cytotoxicity at 10 µM came to 4.72%.

For `CC(C(=O)NCc1ccc(N2CCN(C)CC2)nc1)n1cccn1` (stereo unspecified), the cytotoxicity at 10 µM is -9.51%. As for `O=C1NCCN(C(=O)CCN2CCCO2)C1c1cccc(F)c1` (stereo unspecified), the figure is 5.47%. With `O=C(c1cc(F)ccc1O)N1CCN(C2CCSC2)CC1` (stereo unspecified), the cytotoxicity at 10 µM was 0.773%.

As to `O=C1OCCN1CCS(=O)(=O)c1cccc(Br)c1`, the cytotoxicity at 10 µM is 6.29%. On to `O=C(O)C1c2nc[nH]c2CCN1Cc1ccccc1-c1ccccc1` (stereo unspecified), for which the cytotoxicity at 10 µM was -10.5%.

Regarding `Cc1nnc2n1CCN(CCOc1ccccc1C#N)C2`, the cytotoxicity at 10 µM was -4.53%. As for `O=C(N1CCCC(n2cncn2)C1)C1(c2cccc(F)c2)CC1` (stereo unspecified), the figure is -2.91%; as for `O=C(CCn1cccn1)N1CCC(c2nnc(-c3ccsc3)o2)CC1`, 4.25%. Then `CCCc1cc(=O)[nH]c2nnc(SCC(=O)OCC)n12`, with 10.8%; and `COc1ccnc(CN2CCCC(CCc3ccccc3)C2)c1OC` (stereo unspecified), with 0.979%. As for `O=C(NC1CCCC1)NC1CCC(C(=O)N2CCSCC2)CC1` (stereo unspecified), the figure is 3.58%.
